Results from different studies.
Lines come from different studies, so protocols differ.
Observed: cell growth or viability

| SMILES | cell line | test | setting | IC50 [µM] |
| --- | --- | --- | --- | --- |
| Cc1cccc(N=C2C(=O)N(Cc3cccc(Cl)c3)c3ccccc32)c1 | L02 | MTT | 48 h | 25.8 |
| CC1=CC(=O)c2ccccc2C1=O | MOLT-3 | XTT | – | 10.3 |
| COc1cccc2c1cc1c3c(cc4c(c32)OCO4)C(=O)N1C | MOLT-3 | XTT | 75 h | 50.3 |
| Nc1nnc(-c2ccccc2O)cc1N1CC2CCC(C1)N2c1ccnc(F)c1 | NCI-H1944 | ATP luminescence | 7 days | > 1 |
| CC(C)(C)c1cnc(CSc2cnc(NC(=O)C3CCN(C(=O)CCCCCCCN4Cc5cc6c(cc5C4)C(=O)N(C4CCC(=O)NC4=O)C6=O)CC3)s2)o1 (stereo not drawn) | NALM-6 | MTT | – | 0.0234 |
| COc1cccc2c1C(=O)c1c(O)c3c(c(O)c1C2=O)C[C@@](O)(C(=O)CO)C[C@@H]3O[C@H]1C[C@H](N)[C@H](O)[C@H](C)O1 | CAL-51 | ATP luminescence | 72 h | 0.12 |
| COC[C@H](NC(=O)c1ccn(S(C)(=O)=O)c1)C(=O)Nc1nc(-c2cccc(N3C[C@@H](C)O[C@@H](C)C3)n2)cs1 | NCI-H1944 | ATP luminescence | 7 days | 0.0451 |
| O=C1C(=Nc2ccc(Cl)cc2Br)c2ccccc2N1Cc1ccc(Br)cc1 | L02 | MTT | 48 h | 7.75 |
| Cc1cc(Nc2ncnc3ccc(NC4=NC(C)(C)CO4)cc23)ccc1Oc1ccn2ncnc2c1 | HCC1419 | ATP luminescence | – | 0.0302 |
| O=C(NO)c1ccc(Cn2cnc3c(Nc4ccc(Cl)cc4)ncnc32)cc1 | NALM-6 | MTT | 72 h | 0.41 |
| CC1=CC(=O)C(C(C)C)=CC1=O | PANC-1 | SRB | 48 h | 8.9 |
| CS(=O)(=O)CCNCc1ccc(-c2ccc3ncnc(Nc4ccc(OCc5cccc(F)c5)c(Cl)c4)c3c2)o1 | HCC1419 | ATP luminescence | – | 0.0544 |
| COc1cccc2c1C(=O)c1c(O)c3c(c(O)c1C2=O)C[C@@](O)(C(=O)CO)C[C@@H]3O[C@H]1C[C@H](N)[C@H](O)[C@H](C)O1 | MOLT-3 | XTT | 75 h | 0.046 |
| O=C1C(=Nc2ccc(Cl)cc2)c2ccccc2N1Cc1ccc(Br)cc1 | L02 | MTT | 48 h | > 100 |
| COc1ccc(Nc2ncnc3c2ncn3Cc2ccc(C(=O)NO)cc2)cc1 | NALM-6 | MTT | 72 h | 2.01 |
| C=CCN1C(=O)C(=Nc2cccc(C)c2)c2ccccc21 | L02 | MTT | 48 h | 14.1 |
| C(=N\Nc1cc(N/N=C/c2cccc3cccnc23)ncn1)/c1cccc2cccnc12 | L02 | MTT | 48 h | 31.6 |
| O=C1Nc2ccccc2C1=Nc1ccc(Cl)cc1 | L02 | MTT | 48 h | 28.4 |
| C(=N\Nc1cc(N/N=C/c2ccc3ccccc3n2)ncn1)/c1ccc2ccccc2n1 | L02 | MTT | 48 h | > 100 |
| COc1ccc(Nc2ncnc3c2ncn3Cc2ccc(C(=O)Nc3ccccc3N)cc2)cc1 | NALM-6 | MTT | 72 h | 7.81 |
| O=C1C(=Nc2ccc(Cl)cc2)c2ccccc2N1Cc1cccc(Cl)c1 | L02 | MTT | 48 h | 32 |
| O=C(NO)c1ccc(Cn2cnc3c(Nc4ccc(Br)cc4F)ncnc32)cc1 | NALM-6 | MTT | 72 h | 2.12 |
| COc1cc(N=C2C(=O)Nc3ccccc32)cc(OC)c1 | L02 | MTT | 48 h | > 100 |
| C=C1C[C@@]23CC[C@H]4[C@@](C)(CCC[C@@]4(C)C(=O)O)[C@@H]2CC[C@@H]1C3 | MOLT-3 | XTT | 75 h | 116 |
